SR-BI DiI inh: inhibitors of SR-BI mediated HDL lipid uptake, primary screen, ldlA[mSR-BI] cells, fluorescence, single point; ldlA[mSR-BI] CHO cells, DiI-HDL uptake fluorescence, 3 h; inhibition, % at 12.5 µM; hit rate 0.96% among 320,000; Scavenger receptor class B member 1 (Mus musculus), Q61009; AID 488896, 2010;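 active = mean replicate inhibition of at least 70% and a set share of replicates each scoring 70 or more; inconclusive = meets just one of the two criteria; inactive = fails both criteria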;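 also: 0% = median of neutral control wells and 100% = median of positive control wells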
Target sequence (Q61009 whole entry, looked up): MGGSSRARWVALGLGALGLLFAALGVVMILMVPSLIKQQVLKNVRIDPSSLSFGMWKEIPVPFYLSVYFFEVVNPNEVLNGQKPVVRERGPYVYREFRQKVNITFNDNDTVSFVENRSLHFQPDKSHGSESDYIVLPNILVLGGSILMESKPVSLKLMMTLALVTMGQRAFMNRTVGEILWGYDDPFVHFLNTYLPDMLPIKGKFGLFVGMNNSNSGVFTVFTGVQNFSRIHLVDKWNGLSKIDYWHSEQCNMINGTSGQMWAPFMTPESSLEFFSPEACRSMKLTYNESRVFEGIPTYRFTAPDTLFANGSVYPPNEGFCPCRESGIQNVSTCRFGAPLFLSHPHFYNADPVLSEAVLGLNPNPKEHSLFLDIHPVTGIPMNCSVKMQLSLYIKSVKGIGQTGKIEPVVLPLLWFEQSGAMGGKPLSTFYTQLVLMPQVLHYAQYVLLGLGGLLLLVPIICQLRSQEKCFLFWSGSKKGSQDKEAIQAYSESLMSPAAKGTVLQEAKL
SR-BI DiI-HDL act: activators of SR-BI mediated DiI-HDL uptake, primary screen, ldlA[mSR-BI] CHO cells, DiI fluorescence. 3 h; 100 = double the neutral-control signal. activation, % at 12.5 µM. hit rate 0.096% among 320,000. AID 504775, 2011;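 active = mean replicate activation of at least 60% and every replicate at or above 60%; inconclusive = mean or all-replicate condition met, but not both; inactive = mean below 60% and not all replicates reaching 60%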;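 also: 0% = median plate neutral-control signal and 100% = twice that signal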
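Test system: SR-BI-overexpressing, LDLR-lacking CHO cells. Measured by: DiI fluorescence, bottom read. Medium: Ham's F12 with 0.5% BSA, HEPES 25 mM, pH 7.4. Timing: 3 h uptake period with compound, 37 °C.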
CAL PDZ FP-1: untagged CAL PDZ binding inhibitors, primary screen, biochemical, fluorescence polarization, HTS; Golgi-associated PDZ and coiled-coil motif-containing protein (Homo sapiens), Q9HD26; purified CAL PDZ, TMR-peptide fluorescence polarization, 1 h; inhibition, % at 24.9 µM; hit rate 0.92% among 300,000; AID 602252, 2012;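 active = mean inhibition of at least 30% with at least half of replicates also reaching 30%; inconclusive = no clear call, values can overlap the other calls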;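 also: 0% = DMSO neutral control and 100% = excess unlabeled competitor peptide PRC23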
dFosB act-1: activators of delta FosB homodimer, primary screen, biochemical, fluorescence polarization, TAMRA-CDK5 oligo, single point; hit rate 0.99% among 340,000; activation, % at 25 µM; purified delta FosB; percent of positive-control signal above neutral wells; Protein FosB (Mus musculus), P13346;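 active = mean activation above about 17%, with every replicate also reaching it, limit read from the data, passing the limit was not always enough; inconclusive = only one of the two conditions met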
CAL PDZ FP-2: CAL PDZ peptide-binding inhibitors, primary screen, biochemical, fluorescence polarization, Cer-tagged CAL PDZ, HTS | Golgi-associated PDZ and coiled-coil motif-containing protein (Homo sapiens), Q9HD26 | purified CAL PDZ, TMR-peptide fluorescence polarization, 1 h | inhibition, % at 20 µM | hit rate 0.02% among 330,000 | AID 504414, 2011;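 active = highest replicate inhibition of at least 40%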;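 also: plate controls were DMSO neutral control wells for no effect and unlabeled competitor peptide control wells for full effect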
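Material: tagged CAL PDZ protein CerCALP, purified; buffer or medium: sodium phosphate/NaCl buffer pH 7.4 with TCEP, IgG, Thesit; also added: fluorescent TMR peptide probe; schedule: 1 h incubation at room temperature before polarization reading; technique: fluorescence polarization from S- and P-plane intensities, G-factor corrected; control set: unlabelled peptide and DMSO controls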
dFosB act-2: activators of mouse delta FosB DNA binding, confirmation, biochemical, fluorescence polarization, TAMRA-CDK5 oligo, cherry-picked samples; purified delta FosB; normalised: neutral wells 0, positive control 100; shares compounds with dFosB act-1; 2,400 tested, under 10 active; activation, % at 24.9 µM; AID 588690, 2011;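 active = highest replicate activation at or above 34% and every replicate reaching that threshold; inconclusive = meets only one of the two criteria; inactive = meets neither criterion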;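 also: higher polarization means more probe DNA bound by delta FosB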
* hit, by the source's call; ? = inconclusive; . = no result given; ! = not active in a repeat. Sampled rows, rich in hits. Any-hit rate of the full collection: about 2.8%.

SMILES	SR-BI DiI inh	SR-BI DiI-HDL act	CAL PDZ FP-1	dFosB act-1	CAL PDZ FP-2	dFosB act-2
O=C(Nc1ccc(Cl)cc1)Nc1nc(-c2sccc2Br)cs1	58.7	-58.7	-2.3	27.1*	-1.7	3.0
O=C(COC(=O)c1ccc2ncsc2c1)NCc1ccccc1Cl	-13.0	13.0	1.8	23.5*	-1.6	-5.7
O=C(Nc1ccc(NC(=O)c2ccccc2O)cc1)Nc1ccc(F)cc1F	.	.	-4.4	31.8*	-0.9	6.9
CCC(=O)c1c(CC)c2n3c1CC[C@H]3CCC2	9.8	-9.8	-1.1	4.0	-1.1	.
Cn1cccc1/C=C(\C#N)C(N)=S	-18.9	18.8	-3.8	0.2	0.2	.
CCCCn1c(N)c(N(CCOC)C(=O)CCNC(=O)c2ccc(Br)cc2)c(=O)[nH]c1=O	-4.4	4.4	-0.5	-2.0	1.0	.
CCn1cnnc1SCC(=O)Nc1ccccc1C(=O)NC1CC1	-23.9	23.9	.	-2.0	-0.4	.
Cc1ccc2nc(-c3cccc(Br)c3)cc(C(=O)NC3=NCCS3)c2c1	42.8	-42.8	-1.1	43.9*	20.1	-0.8
O=C(Cn1ncc2c([nH]c3ccccc32)c1=O)Nc1ccc(F)cc1F	-16.5	16.5	-1.6	63.6*	-1.7	9.0
CN(C)c1ccc(-n2cc3c(=O)n(C)c(=O)n(C)c3c2)cc1	14.7	-14.7	-3.0	-6.8	-0.3	.
CC(C)C[C@H]1CNC(=S)N1CC1CCCN1C[C@H](Cc1ccccc1)N1C[C@H](Cc2ccc(O)cc2)N(CC2CCCCCC2)C1=S (stereo partly drawn)	-17.5	17.5	-1.8	56.5*	0.0	6.9
Cc1cc(O)c(-c2cc(C(=O)Nc3ccc(S(=O)(=O)N4CCOCC4)cc3)[nH]n2)cc1C	47.0	-47.1	-2.9	24.6*	-1.7	1.8
Nc1nonc1-n1nnc(C(=O)N/N=C/c2ccncc2)c1-c1ccccc1	7.9	-7.9	0.5	-7.0	5.6	.
O=C(Nc1ccccc1C(F)(F)F)NC1(C(=O)N2CCOCC2)CCCCC1	4.9	-4.9	.	-19.0	-9.1	.
CC(c1ccccc1)N(NC(=O)C(O)(c1ccccc1)c1ccccc1)C(=O)c1ccccc1 (stereo not drawn)	-17.3	17.3	-7.1	38.4*	-2.8	1.2
O=C(C[n+]1cnn(CC(=O)c2ccc(Cl)cc2Cl)c1)c1ccc([N+](=O)[O-])cc1	-4.8	4.8	0.2	31.6*	0.8	2.1
Cc1ccc(NC(=O)C2CC(=O)n3c(nc4ccccc43)N2)cc1C (stereo not drawn)	-29.0	29.0	1.1	31.1*	-1.2	-2.3
CCC/C=N/NC(=O)c1ccc(F)cc1	-44.2	44.2	0.8	3.2	-0.1	.
CCCCc1ccc(N=N/C(C(=O)Nc2ccccc2OC)=C(/C)O)cc1	16.7	-16.7	-0.4	-4.0	0.4	.
Cc1c(O)ccc2c(CN3CCN(C/C=C/c4ccccc4)CC3)cc(=O)oc12	8.5	-8.5	-5.9	18.2*	-1.3	7.3
Cc1cccc(C)c1NC(=O)C1CCCN1S(=O)(=O)c1ccc2c(c1)n(C)c(=O)c(=O)n2C (stereo not drawn)	-12.6	12.6	.	-10.3	-0.8	.
CC(C)Oc1ccc(CCC(=O)NNC(=O)CCC(=O)O)cc1	.	.	.	2.0	-1.4	.
CCOC(=O)NC(=O)CSc1nc(C)cc(C(F)(F)F)c1C#N	8.5	-8.5	-2.2	0.1	-1.1	.
CC(=O)c1cn(-c2ccc(Cl)cc2)c(=O)n(Cc2ccc(Br)cc2)c1=O	-11.2	11.2	.	27.2*	-0.7	0.9
O=C1c2ccccc2NC(c2ccco2)N1/N=C/c1ccco1 (stereo not drawn)	-13.3	13.3	-2.0	0.0	-0.7	.
SMILES	SR-BI DiI inh	SR-BI DiI-HDL act	CAL PDZ FP-1	dFosB act-1	CAL PDZ FP-2	dFosB act-2
O=C(Cc1ccccc1)c1ccccc1C(=O)N1CCCCC1	-6.4	6.4	4.5	-0.5	2.9	.
Cc1noc(C)c1NC(=O)N(C)C[C@@H]1Oc2c(NC(=O)c3ccncc3)cccc2C(=O)N([C@H](C)CO)C[C@@H]1C	-9.4	9.4	7.8	7.0	-0.1	.
C/C(=N/O)c1ccc2c(c1)OCCOCCOc1cc(/C(C)=N/O)ccc1OCCOCCO2	-6.0	6.0	8.6	21.4*	-1.6	5.0
COc1cc(C(=O)OCC(=O)NCc2ccccc2)cc(NC(=O)c2ccco2)c1OC	6.8	-6.8	-0.2	26.5*	-0.8	2.1
N#C/C(=C\c1c(N2CCC(C(N)=O)CC2)nc2ccccn2c1=O)C(=O)NC1CCCCC1	5.9	-5.9	.	-7.6	-3.8	.
O=C(Cn1cc(C(=O)C2CC2)c2ccccc21)NCc1ccc2c(c1)OCO2	20.1	-20.1	-4.9	22.1*	-1.0	5.1
Cc1ccc(-c2cc(C(=O)NC3=NCCS3)c3ccccc3n2)cc1C	54.7	-54.7	-4.1	12.8	-0.8	.
NS(=O)(=O)c1ccc(NC(=O)COC(=O)/C(=C/c2cccs2)c2cccs2)cc1	.	.	-2.4	27.1*	-2.6	1.4
CCCc1cc(=O)oc2cc(C)cc(OCC(=O)N3CCC(C(N)=O)CC3)c12	6.4	-6.4	1.7	-0.6	-0.9	.
CCOC(=O)N1CCN(S(=O)(=O)c2ccc(C(=O)Nc3nc4ccc(F)cc4s3)cc2)CC1	36.8	-36.8	-6.7	57.3*	-1.6	-6.0
N#Cc1ccc2c(c1)nc1ccccn12	-26.4	26.4	-3.7	-3.2	-1.1	.
CSC1=C(C#N)C(c2sccc2C)CC(=O)N1 (stereo not drawn)	9.9	-9.9	.	-2.8	-0.8	.
CCOC(=O)Cc1nnc(Nc2cccc(C)c2)c2ccccc12	40.2	-40.2	-6.9	-2.9	-1.3	.
FC(F)(F)c1cccc(CNC2c3ccccc3-c3ccccc32)c1	4.1	-4.1	2.8	-3.2	3.1	.
CCOC(=O)CSc1nc2sc3c(c2c(=O)n1-c1ccccc1)CCN(C(C)C)C3	-2.3	2.3	3.2	7.9	-1.1	.
O=C(COC(=O)c1cc(S(=O)(=O)N2CCOCC2)ccc1Cl)NCc1ccc2c(c1)OCO2	-4.0	4.0	-5.3	-1.6	-0.3	.
Cn1ncc(C(=O)N=S(C)(=O)c2ccccc2)c1[N+](=O)[O-] (stereo not drawn)	-0.8	0.8	-2.9	-7.8	0.6	.
COc1ccc(C(CNC(=O)c2oc3ccc(Cl)cc3c2C)N2CCCCC2)cc1 (stereo not drawn)	40.1	-40.1	-4.4	22.9*	-1.8	5.9
Cc1ccccc1NC(=O)Cc1nc(COC(=O)c2cc([N+](=O)[O-])ccc2N)cs1	9.8	-9.8	.	26.5*	-1.7	-6.8
